# Measured values from different studies.
# TYK2 JH2: Non-receptor tyrosine-protein kinase TYK2, JH2 (TYK2, Homo sapiens, UniProt P29597)
# TYK2: Non-receptor tyrosine-protein kinase TYK2 (TYK2, Homo sapiens, UniProt P29597)
SMILES,target,read-out,mode,method,concentration,quantity,result
N#CC1(c2ccccn2)CCN(Cc2cc(C(=O)O)c(=O)n3ccccc23)CC1,TYK2 JH2,cell-free assay,,competition with immobilised ligand,1 µM,remaining binding,93%
O=c1[nH]c2ccccc2n1C1CCN(Cc2ccc(-c3[nH]c4cc5ncnc5cc4nc3-c3ccccc3)cc2)CC1,TYK2,cell-free assay,,,0.5 µM,remaining signal,101%
Cn1cc(-c2cc(F)cc(N3CCn4c(cc5c4CCCC5)C3=O)c2CO)cc(Nc2ccc(N3CCN(C4COC4)CC3)cn2)c1=O,TYK2,enzyme activity,inhibitor,,0.1 µM,inhibition,1%
CC(C)(C)c1cc(C=C(C#N)C#N)cc(Br)c1O,TYK2,enzyme activity,inhibitor,,0.5 µM,remaining activity,61.3%
Cn1cncc1[C@@](O)(COc1ccc(C#N)cc1-c1ccc(OC(F)(F)F)cc1)c1ccc(C#N)cc1,TYK2 JH2,cell-free assay,,competition with immobilised ligand,1 µM,remaining binding,100%
Cn1cc(-c2cccc(N3CCc4c(sc5c4CC(C)(C)C5)C3=O)c2CO)cc(Nc2ccncn2)c1=O,TYK2,enzyme activity,inhibitor,,1 µM,inhibition,3%
COc1ncccc1-c1cnn2ccc(N3CCN(C(=O)OC(C)C)CC3)nc12,TYK2,binding,,competition with immobilised ligand,1 µM,remaining binding,76%
Cc1nn(C)cc1-c1nc2c(N3CCN(Cc4ccc(Cl)cc4)CC3)c(Cl)cnc2[nH]1,TYK2 JH2,binding,,competition with immobilised ligand,1 µM,remaining binding,100%
Nc1ncc(-c2nc(N3CCOCC3)nc(N3CCOCC3)n2)c(C(F)F)n1,TYK2 JH2,binding,,competition with immobilised ligand,10 µM,remaining binding,15%
